Source: ChEMBL document CHEMBL4680118, “Cerpegin-derived furo[3,4-c]pyridine-3,4(1H,5H)-diones enhance cellular response to interferons by de novo pyrimidine biosynthesis inhibition” (Eur J Med Chem, 2020)
Activity calls are given as the source filed them. The rule behind the calls is not given here.

Tests used:
Format in all cases: cell-based
[1] = molecular target: T1, Dihydroorotate dehydrogenase (quinone), mitochondrial (Homo sapiens, UniProt Q02127); assay: Inhibition of DHODH in human HEK-293 cells transfected with ISRE-luciferase reporter gene assessed as increase in IFN-alpha mediated cellular response at 80 uM in presence of orotate measured after 24 hrs by luciferase reporter gene assay; conditions: HEK293
T1 sequence (Q02127 whole entry): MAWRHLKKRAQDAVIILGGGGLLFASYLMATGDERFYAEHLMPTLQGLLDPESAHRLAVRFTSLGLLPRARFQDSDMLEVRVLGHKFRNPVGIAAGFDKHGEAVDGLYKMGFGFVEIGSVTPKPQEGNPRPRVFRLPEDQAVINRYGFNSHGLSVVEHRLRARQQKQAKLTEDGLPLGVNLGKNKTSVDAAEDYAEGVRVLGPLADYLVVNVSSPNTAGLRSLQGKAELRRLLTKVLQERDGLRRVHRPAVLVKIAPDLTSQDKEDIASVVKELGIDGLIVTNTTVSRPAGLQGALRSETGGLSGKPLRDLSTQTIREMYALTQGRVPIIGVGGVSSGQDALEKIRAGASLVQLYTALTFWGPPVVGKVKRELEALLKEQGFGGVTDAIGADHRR
Summary of the method: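 ISRE-Luc HEK-293 cells exposed to increasing IFN-α concentrations with DMSO or compound (80 µM), supplemented with uridine (125 µM) or with 3 mM orotate or DHO. Reporter luciferase read after 24 h, normalized to DMSO + IFN-α 250 IU/ml. Means ± SD of three independent experiments; two-way ANOVA.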

[2] = molecular target: T1, Dihydroorotate dehydrogenase (quinone), mitochondrial; assay: Inhibition of DHODH in human HEK293 cells transfected with ISRE-luciferase reporter gene assessed as increase in 125 IU/ml IFN-alpha stimulated IFIT1 mRNA expression at 80 uM measured after 16 hrs by RT-qPCR analysis relative to control
Summary of the method: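 ISRE-Luc HEK cells co-treated with increasing IFN-α concentrations and DMSO or compound (80 µM) for 16 h. Total RNA extracted from 2×10^5 cells with DNase step; qPCR 35 cycles. CT values normalized to RPL13A and unstimulated controls (2^-ΔΔCT), expressed as fold change versus DMSO alone. Three independent experiments; two-way ANOVA with Bonferroni.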

[3] = molecular target: T1, Dihydroorotate dehydrogenase (quinone), mitochondrial; assay: Inhibition of DHODH in […] treated with R848 stimulated cell supernatant assessed as increase in IFN-gamma-containing conditioned supernatant-stimulated cellular response at 80 uM measured after 24 hrs by luciferase reporter gene assay
Summary of the method: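 Donor PBMCs were activated for 24 h with R848 at 5 µg/ml, and the supernatants (containing IFN-γ) were collected. HEK-293 ISRE-Luc reporter cells, not PBMCs, were then stimulated with these supernatants diluted 1/8 to 1/64, in the presence of DMSO or compound at 80 μM. Luciferase was read at 24 h and normalized to cells given the 1/8 dilution. Three independent experiments; two-way ANOVA with Bonferroni.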

Activity [1]: inactive
fold change (FC) [2]: 115
Activity [3]: Active
SMILES: O=C1OC2(CCCCC2)c2ccn(C3CC3)c(=O)c21
